# From the EternaBench riboswitch data
# Assays:
# MS2 coat protein [1] = assay: apparent Kd, MS2 coat protein; higher = weaker binding; RNA-MaP array
# Outline: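 Apparent Kd values come from the median of binding-curve fits to single clusters. To obtain them, designed RNAs transcribed on an Illumina sequencing chip from sequenced DNA templates were incubated at room temperature with fluorescently labeled MS2 coat protein at 1.5 nM to 3 μM, with or without input ligand, for 0.8–1.5 h at the lowest and 10–20 min at the highest concentrations. Designs measured on fewer than 10 clusters were excluded.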
# MS2 coat protein [2] = assay: apparent Kd, MS2 coat protein; higher = weaker binding; RNA-MaP array; FMN 200 µM where present
# Outline: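 The apparent Kd is reported as the median of filtered per-cluster binding-curve fits. To get these curves, designs transcribed by stalled E. coli RNA polymerase on Illumina sequencing-chip clusters were titrated with SNAP-549-labelled MS2 coat protein from 0.7 or 1.5 nM, doubling to 3 µM. Titrations were run without and then with constant ligand in 100 mM Tris-HCl pH 7.5, 80 mM KCl, 4 mM MgCl2, BSA, DTT, yeast tRNA and Tween-20, and green signal was normalised to red-channel RNA signal and control-cluster median Fmax.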
# [3] = designed as: OFF switch for flavin mononucleotide, no ligand
# [4] = ligand present: flavin mononucleotide, designed as: OFF switch for flavin mononucleotide
# [5] = designed as: ON switch for flavin mononucleotide, no ligand
# [6] = ligand present: flavin mononucleotide, designed as: ON switch for flavin mononucleotide
sequence,measurement,setting,value
AUCAUCAGUUCGGCCGCCACUGUUUGGCACAGUUGUAUCGUACAUGAGGAUCACCCAUGUCACCACAGGACCGGGAACGCCGUCG,apparent Kd,"MS2 coat protein [1]; designed as: OFF switch for tryptophan, no ligand",16.1 nM
same,apparent Kd,"MS2 coat protein [1]; ligand present: tryptophan, designed as: OFF switch for tryptophan",17.3 nM
AAGCGUUCAGGAUAUACAUGAGGAUCACCCAUGUAAUGGAUGCUGCAUUACCGGGCGAGUAGAAGGGAAACGUC,apparent Kd,MS2 coat protein [1]; [3],6.09 nM
same,apparent Kd,MS2 coat protein [1]; [4],6.24 nM
ACCAUCACAUGAGGAUCACCCAUGUAAAUAACUACAUAGACGGAGGAUAUCACAAUAACAGCGAAAGAGAAGGCCGGUGUAAAA,apparent Kd,MS2 coat protein [1]; [5],11.5 nM
same,apparent Kd,MS2 coat protein [1]; [6],8.1 nM
UGACCACAUGAGGAUCACCCAUGUCAGGAUAUAGGUACACUGGUACAGCCUUUUCGGCCUAGAAGGGACUCUCU,apparent Kd,MS2 coat protein [1]; [3],9.09 nM
same,apparent Kd,MS2 coat protein [1]; [4],8.42 nM
CGUUAAGAAUCGGCCGCCACUCCAUACGUGUGAAUCGCGGAUCGACAUGAGGAUCACCCAUGUCGGAGGACCGGGAUCCUCUUUC,apparent Kd,"MS2 coat protein [1]; designed as: ON switch for tryptophan, no ligand",35 nM
same,apparent Kd,"MS2 coat protein [1]; ligand present: tryptophan, designed as: ON switch for tryptophan",23.3 nM
AAUAGAGCACUAGGAUAUGUUUCGUGUGCAGGUGGACAUGAGGAUCACCCAUGUAUAUGUUCAAGACAGAAGGAGACAGAUGAA,apparent Kd,MS2 coat protein [1]; [3],59.2 nM
same,apparent Kd,MS2 coat protein [1]; [4],38.4 nM
CACGCCAUAGGAUAUACAUGAGGAUCACCCAUGUGGUGGUAGCAGCCAUAACGGUACAGUAGAAGGAUGUGCGA,apparent Kd,MS2 coat protein [1]; [3],274 nM
same,apparent Kd,MS2 coat protein [1]; [4],171 nM
UCAAGUGAACCAUGGAAACAUUCAAUAGAUACCAGCAUUAAAACCUGCCCUUGGCAGCUAUGAACAUGAGGAUCACCCAUGUGAA,apparent Kd,"MS2 coat protein [1]; designed as: OFF switch for theophylline, no ligand",18.5 nM
same,apparent Kd,"MS2 coat protein [1]; ligand present: theophylline, designed as: OFF switch for theophylline",71.4 nM
UCGGCUUCCCAAGGAUAUGAGGUGCUUAUCGACAUGAGGAUCACCCAUGUAAAACUAGCUGCCAUUCAGAAGGUGGACACGCGC,apparent Kd,MS2 coat protein [1]; [5],17 nM
same,apparent Kd,MS2 coat protein [1]; [6],7.78 nM
GUAUUGUAAGGAUAUAGUAGGCCAGUACGAAGGCUUGAGCACUAGAAGGUACAUGAGGAUCACCCAUGUGGUGG,apparent Kd,MS2 coat protein [1]; [3],401 nM
same,apparent Kd,MS2 coat protein [1]; [4],146 nM
GAUCCCACGAAGAAGGUCAGAUUUAGAUUACUUGAAGGAUAUUCACAUGAGGAUCACCCAUGUCCCGGCGCGGACUAGCCGAAU,apparent Kd,MS2 coat protein [1]; [3],107 nM
same,apparent Kd,MS2 coat protein [1]; [4],235 nM
UGCCUAUACCGAGGAUAUUACGUCAGAUGUGUGUAAGAAGGCGGGUUCCGAUCAACAUGAGGAUCACCCAUGUAUCUUUACGGC,apparent Kd,MS2 coat protein [1]; [5],24.5 nM
same,apparent Kd,MS2 coat protein [1]; [6],8.72 nM
UGGUGGAAGACAUGAGGAUCACCCAUGUUCGUAGAUGCCGAGCAGGAUAUUAGAUCAUAAACCAGUAAGAAGGGCUGAGUGUCU,apparent Kd,MS2 coat protein [1]; [5],31.8 nM
same,apparent Kd,MS2 coat protein [1]; [6],26.1 nM
GGGUUAAAGCAGAAGGGUUACGGACAAAAUUAAACAGGAUAUGCCGUAAUACAUGAGGAUCACCCAUGUCAUACGUCAUCAGGG,apparent Kd,MS2 coat protein [1]; [5],18.9 nM
same,apparent Kd,MS2 coat protein [1]; [6],16 nM
UCUAUUAACUAAGGAUAUAGAACAGGCCGGAUUUUGUUGCGUCUGACAUGAGGAUCACCCAUGUUCUAGAAGGUAGACUGCUGC,apparent Kd,MS2 coat protein [1]; [3],13.3 nM
same,apparent Kd,MS2 coat protein [1]; [4],11.7 nM
AGCCGUUGGGAUAGACAUGAGGAUCACCCAUGUAAAAGCGAAGAGGAUAUCAGAAUUAAGACAACAGAGAAGGCAUAAAUACAA,apparent Kd,MS2 coat protein [1]; [5],38.1 nM
same,apparent Kd,MS2 coat protein [1]; [6],28.3 nM
AUACGAGCCAAGAAGGAGGGAGAUCCUGCAGUCCUAGGAUAUUGGCCACAAUCGGCGGACGACAUGAGGAUCACCCAUGUCCCG,apparent Kd,MS2 coat protein [1]; [5],41.8 nM
same,apparent Kd,MS2 coat protein [1]; [6],16 nM
GUGCGUGGCUAGGAUAUUGUGGGUUUUUGUCAGCGAGAAGGAGCCACAUGAGGAUCACCCAUGUGGUGUUGCUC,apparent Kd,MS2 coat protein [2]; [3],187 nM
same,apparent Kd,MS2 coat protein [2]; [4],57.1 nM
CCCGCGUUUCGCGCCUACAUGAGGAUCACCCAUGUUUGUAGGCAGGAUAUCGUCCGCUCUGCGGGCGAGAAGGGCUGUUGUGGU,apparent Kd,MS2 coat protein [2]; [5],90.8 nM
same,apparent Kd,MS2 coat protein [2]; [6],84 nM
GGUAUGUGAGGAUAUGGGAUUGUAGACAUGAGGAUCACCCAUGUCAUGUCCGAUCAUUGCCCAGAAGGUAUCCGCU,apparent Kd,MS2 coat protein [2]; [3],25.6 nM
same,apparent Kd,MS2 coat protein [2]; [4],27.1 nM
CUAUUGGUAACAGGAUAUAUGAGUCCUACAUGAGGAUCACCCAUGUAGGUGGUCAAACGUGAUUAGUAGAAGGGUUACCAAUAG,apparent Kd,MS2 coat protein [2]; [5],12.2 nM
same,apparent Kd,MS2 coat protein [2]; [6],6.18 nM
ACAUGGUAGUAGAAGGGUAUUACUUUAGAUACAACCAUUUGUAUUGUUUAUACAGGAUAUGCUUACAUGAGGAUCACCCAUGUU,apparent Kd,MS2 coat protein [2]; [3],11.3 nM
same,apparent Kd,MS2 coat protein [2]; [4],11.1 nM
ACAUGAGGAUCACCCAUGUUAUCAGGGACUUCAAUUAUUUGUAGAAGGCUGUUUUCUUGUAAGUCAGAGGAUAUACAAUUAAAU,apparent Kd,MS2 coat protein [2]; [3],11.9 nM
same,apparent Kd,MS2 coat protein [2]; [4],14.3 nM
AAUAAACACACAGGAUAUAGCAUCGUCGUUAUGAACUUAAUGACGACGAUGCUAGAAGGGUGAACACAUGAGGAUCACCCAUGU,apparent Kd,MS2 coat protein [2]; [5],211 nM
same,apparent Kd,MS2 coat protein [2]; [6],35.6 nM
AUUAUUGACGAAGGAUAUGGAUACAUGAGGAUCACCCAUGUAUAAUUUGUGUUCUUAUAUUUGAUCCAGAAGGUCGUUGUUUAU,apparent Kd,MS2 coat protein [2]; [3],35.8 nM
same,apparent Kd,MS2 coat protein [2]; [4],54.6 nM
